From ChEMBL document CHEMBL1153268 (Bioorg Med Chem Lett, 2009)
Calls of active or inactive are those of the source. The rule behind the calls is not given here.

Tests used:
[1] = target: T1, Neurotensin receptor type 1 (Homo sapiens, UniProt P30989); assay: Agonist activity at NTR1 expressed in CHOK1 cells assessed as stimulation of calcium mobilization at 10 uM relative to neurotensin; assay type: functional, cell-based; conditions: CHO-K1
How it was run: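 CHO-K1 cells stably expressing NTR1, plated 20,000/well 24 h before assay, washed and loaded with calcium-4 dye in HBSS/20 mM HEPES/2 mM probenecid, 1 h, 37 °C, 5% CO2. Compound added at 10 μM final (1% DMSO), triplicate.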

[2] = target: T1, Neurotensin receptor type 1; assay: Agonist activity at NTR1 expressed in CHOK1 cells by calcium mobilization assay; assay type: functional, cell-based, CHO-K1

T1 sequence (P30989 whole entry): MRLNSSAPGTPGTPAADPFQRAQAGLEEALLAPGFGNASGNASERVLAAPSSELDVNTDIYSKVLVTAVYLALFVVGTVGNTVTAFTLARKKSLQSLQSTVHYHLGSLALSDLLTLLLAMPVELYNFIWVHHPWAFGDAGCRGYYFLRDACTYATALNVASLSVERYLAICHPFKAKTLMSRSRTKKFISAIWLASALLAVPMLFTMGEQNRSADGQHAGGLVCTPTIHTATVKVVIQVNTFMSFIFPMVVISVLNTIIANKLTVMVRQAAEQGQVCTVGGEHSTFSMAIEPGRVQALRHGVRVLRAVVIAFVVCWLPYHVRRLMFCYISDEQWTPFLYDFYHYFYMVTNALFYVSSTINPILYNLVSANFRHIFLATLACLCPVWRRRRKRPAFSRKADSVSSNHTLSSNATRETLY

Activity [1] | EC50 [2] [nM] | SMILES
11% | – | CC[C@H](NC(=O)c1cc(-c2c(OC)cccc2OC)n(-c2ccnc3cc(Cl)ccc23)n1)C(=O)O
18% | – | CCC[C@H](NC(=O)c1cc(-c2c(OC)cccc2OC)n(-c2ccnc3cc(Cl)ccc23)n1)C(=O)O
inactive | – | COc1cccc(OC)c1-c1cc(C(=O)N[C@@H](CC(C)C)C(=O)O)nn1-c1cccc2ccccc12
20% | – | CCCC[C@H](NC(=O)c1cc(-c2c(OC)cccc2OC)n(-c2ccnc3cc(Cl)ccc23)n1)C(=O)O
– | 216 | CC(C)CC(NC(=O)OCC1c2ccccc2-c2ccccc21)C(=O)O (stereo not given)
5% | – | COc1cccc(OC)c1-c1cc(C(=O)N[C@H](C(=O)O)C(C)C)nn1-c1ccnc2cc(Cl)ccc12
inactive | – | CC[C@H](C)[C@H](NC(=O)c1cc(-c2c(OC)cccc2OC)n(-c2ccnc3cc(Cl)ccc23)n1)C(=O)O
inactive | – | COc1cccc(OC)c1-c1cc(C(=O)N[C@H](C(=O)O)C2CCCCC2)nn1-c1ccnc2cc(Cl)ccc12
inactive | – | COc1cccc(OC)c1-c1cc(C(=O)NCC(=O)O)nn1-c1ccnc2cc(Cl)ccc12
– | 178 | CC(C)C[C@H](NC(=O)Cn1ccc2cc(NS(=O)(=O)c3cccc4cccnc34)ccc21)C(=O)O
inactive | – | COc1cccc(OC)c1-c1cc(C(=O)N[C@@H](Cc2ccccc2)C(=O)O)nn1-c1ccnc2cc(Cl)ccc12
62% | 2040 | CC(C)C[C@H](NC(=O)c1cc(-c2ccccc2)n(-c2ccnc3cc(Cl)ccc23)n1)C(=O)O
86% | 220 | COc1ccccc1-c1cc(C(=O)N[C@@H](CC(C)C)C(=O)O)nn1-c1ccnc2cc(Cl)ccc12
84% | 1210 | CC(C)C[C@H](NC(=O)c1cc(-c2ccccc2OC(F)(F)F)n(-c2ccnc3cc(Cl)ccc23)n1)C(=O)O

SMILES | Activity [1] | EC50 [2] [nM]
COc1cccc(OC)c1-c1cc(C(=O)N[C@@H](CC(C)C)C(=O)O)nn1-c1ccnc2cc(Cl)ccc12 | – | 67
COc1cccc(OC)c1-c1cc(C(=O)N[C@H](CC(C)C)C(=O)O)nn1-c1ccnc2cc(Cl)ccc12 | 57% | 986
